High-throughput results: PubChem, several laboratories
Compounds with a hit are over-represented: about 2.3% of the library has one in this group of screens.
Rpn11 block = inhibitors of human proteasome Rpn11. human 26S proteasome, Ub4-pepOG fluorescence polarization; 20S core pre-blocked with epoxomicin. calls only at 20 µM. actives 0.59% (n = 360,000). O00487;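 active means inhibition at 20 µM, scaled to each plate's controls, above about 33%, limit read from the data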
Target sequence (O00487 whole entry, looked up): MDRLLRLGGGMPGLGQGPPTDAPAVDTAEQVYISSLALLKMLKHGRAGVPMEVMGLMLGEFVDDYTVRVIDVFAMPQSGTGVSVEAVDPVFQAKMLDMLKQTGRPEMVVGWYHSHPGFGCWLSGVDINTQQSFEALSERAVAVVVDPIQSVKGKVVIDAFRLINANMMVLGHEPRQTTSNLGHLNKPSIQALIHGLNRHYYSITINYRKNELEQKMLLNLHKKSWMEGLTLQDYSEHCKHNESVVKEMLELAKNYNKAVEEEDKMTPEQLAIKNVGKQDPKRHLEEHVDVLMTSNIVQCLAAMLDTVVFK
CSN inh = CSN deneddylation inhibition. Q92905. Purified CSN, SCF-Nedd8-OG deneddylation, fluorescence polarization. actives 0.38% (n = 360,000). inhibition, % at 12.5 µM;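 active means pattern-corrected inhibition above about 35%, with an unprinted fluorescence ratio check between 0.5 and 1.5, limit read from the data, passing the limit was not always enough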
Target sequence (Q92905 whole entry, looked up, one chain of several): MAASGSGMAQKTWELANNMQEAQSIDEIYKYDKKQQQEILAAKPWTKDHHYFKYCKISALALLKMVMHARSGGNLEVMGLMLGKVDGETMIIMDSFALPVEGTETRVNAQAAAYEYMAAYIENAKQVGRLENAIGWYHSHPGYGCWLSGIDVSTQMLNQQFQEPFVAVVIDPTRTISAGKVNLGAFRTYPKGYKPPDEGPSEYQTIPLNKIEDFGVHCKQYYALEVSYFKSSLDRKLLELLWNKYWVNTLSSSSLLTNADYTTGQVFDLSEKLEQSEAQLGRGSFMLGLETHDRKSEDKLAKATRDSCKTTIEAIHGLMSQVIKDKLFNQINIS
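Assay system: Purified human Csn5 enzyme expressed in HEK293T cells | Amount: Enzyme 0.24 nM | Measured by: Fluorescence polarization readout | Medium: Tris/NaCl/DTT buffer, pH 7.5 | Compound dosing: One concentration, 12.5 µM, 0.25% DMSO | Times: 90 min incubation of compound, enzyme and substrate at room temperature | Control set: no-enzyme wells high, enzyme-with-substrate wells low | Read-out: % inhibition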
CRFR2-BP antag = blocks CRF-induced signaling of the CRF-BP/CRF-R2 complex; HEK293 CRF-R2/CRF-BP, CRF-induced calcium fluorescence; inhibition, % at 11.8 µM; AID 588475; actives 0.59% (n = 350,000);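 active means inhibition of the ligand-induced calcium signal above about 50% at the single tested concentration, limit read from the data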
TPT1 inhibitor = blocks Candida albicans tRNA 2'-phosphotransferase. inhibition, % at 5 µM. actives 0.81% (n = 300,000). AID 1962. recombinant caTPT1, FP RNA substrate dephosphorylation;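 active means inhibition above the mean of all tested compounds plus 3 SD, set per screening campaign, cut at about 24% in these data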
HNF4A DNA FP = change in binding of human HNF4 alpha to DNA; P41235; HNF4a-FITC DNA binding, fluorescence polarization, 1 h; activity change, % at 10 µM; actives 0.3% (n = 360,000); AID 1224865; in the data active means activity change above about 30%, passing the limit was not always enough
CRFBP-R2 agonist = agonists of human CRF-binding protein/CRF-R2 receptor complex; actives 0.46% (n = 350,000); AID 588473; HEK293 CRF-R2/CRF-BP, calcium dye fluorescence (FLIPR); percent of saturating CRF peptide response; activation, % at 13.2 µM;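 active means activation of at least 50%, plus an integration ratio under a set limit after plate pattern correction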
Large screens that a line does not name were inactive; ! = not confirmed by another sample.

COc1ccc(/C=N/NC(=O)c2ccccc2NC(=O)c2ccco2)c(OC)c1	CRFR2-BP antag 111.1
O=C(CCN1CCCC1=O)NC1CCCc2c1cnn2-c1ccccc1F (stereo not given)	CRFR2-BP antag 54
CC1=CC(C)(C)N(C(=O)c2ccccc2)c2ccccc21	none
CN(Cc1ccccc1)C(=O)[C@@H]1CCCN1C(=O)OC(C)(C)C	none (no result: Rpn11 block, CRFR2-BP antag, TPT1 inhibitor, CRFBP-R2 agonist)
COc1ccc(Oc2nccc(-c3ccc(F)cc3)c2C#N)cc1	none
CCCN1C(=O)/C(=C/c2ccncc2)SC1=S	none
CS(=O)(=O)Nc1ccc(C2=NN(S(C)(=O)=O)C(c3ccc4c(c3)OCO4)C2)cc1 (stereo not given)	HNF4A DNA FP 79.2
CCOc1cccc(/C=C(/C#N)c2nc3ccccc3[nH]2)c1OCC(=O)O	none
N#C/C(=C\c1ccc(-c2ccc(C(=O)O)cc2)o1)c1nc2ccccc2[nH]1	CRFBP-R2 agonist 141 (not shown: Rpn11 block, TPT1 inhibitor)
CC(=O)c1cccc(NC(=O)Cc2cccs2)c1	none
O=C(O)C(=O)/C(=C\c1ccsc1)c1ccc2ccccc2n1	none
C#CCOCCOCCOCCNc1nc(N2CCN(C(=O)CCCCCCCCCCNC(=O)Cn3cc(CCCCCN)nn3)CC2)nc(N2CCN(C(=O)CCCCCCCCCCNC(=O)[C@H](CO)n3cc(CCCCCN)nn3)CC2)n1	HNF4A DNA FP 37.9
CCN(CC)S(=O)(=O)c1ccc(N2CCOCC2)c(NC(=O)c2cc(C)cc(C)c2)c1	none
COC(=O)c1ccc(CNC(=O)COC(=O)CC23CC4CC(CC(Br)(C4)C2)C3)cc1	CRFR2-BP antag 51
CCOC(=O)/C=C1\Nc2ccccc2SC1=O	none
CC1CC(CCC(=O)NC(=S)Nc2ccc(S(N)(=O)=O)cc2)C(=O)O1 (stereo not given)	none
O=C(Nc1cccc2ccccc12)c1ccc([N+](=O)[O-])s1	none
CCNC(=S)N1CCNC(=O)C1CC(=O)OC (stereo not given)	CSN inh 81
Cc1cccc(C)c1-n1cccc1/C=C1/C(=N)N2C(=NC1=O)SN=C2S(C)(=O)=O	CRFR2-BP antag 59
Nc1nnnn1/N=C/c1cc(Cl)cc(Cl)c1O	CRFBP-R2 agonist 138
COc1ccc2c3c([nH]c2c1)C1CC2C(CC(O)C(OC)C2CO)CN1CC3 (stereo not given)	none
CCOCCCN(CC(=O)NC1CCCC1)C(=O)C(=O)Nc1ccc2c(c1)OCCO2	CRFR2-BP antag 97.2
CCOC(=O)/C(C#N)=C/c1c(N2CCN(c3ccccc3)CC2)nc2ccccn2c1=O	none
O=[N+]([O-])c1cccc(/C=N/N2CCN(Cc3ccccc3)CC2)c1	none
CC(C)(C)OC(=O)N1CCCN(C(=O)Nc2cccc(Cl)c2)CC1	CRFR2-BP antag 113
C=CCn1c(SCc2ccc(F)cc2)nc2c1c(=O)[nH]c(=O)n2C	CRFR2-BP antag 62
O=C1COc2ccc(C(=O)COC(=O)c3ccc(Cl)cc3[N+](=O)[O-])cc2N1	CSN inh 76.9
Fc1ccc(-c2nnc(Cc3ccc(Cl)cc3)o2)cc1	HNF4A DNA FP 61
Clc1ccc2nc(-c3ccco3)c(Cc3ccccc3)n2c1	CSN inh 35.9 (no result: CRFR2-BP antag, TPT1 inhibitor, CRFBP-R2 agonist)
Cc1ccc(S(=O)(=O)NCCSc2nnc(N)s2)cc1	none
COCCCNC(=S)N1CCCN(c2nc3cc(C)ccc3cc2C#N)CC1	none
COc1ccc(CCNc2oc(COc3ccccc3F)nc2C#N)cc1OC	none
CCOC(=O)CNC(=O)CSc1nnc(NC(=O)c2ccccc2Cl)s1	none
Cc1ccc(C(=O)OCC(=O)N(C)c2ccccc2)c(C)c1	none
O=[N+]([O-])c1cnc(Nc2ccc(Cl)cn2)c([N+](=O)[O-])c1	none
O=C(O)c1ccc(Cl)c(NC(=S)NC(=O)c2cccc(COc3ccccc3)c2)c1	CRFR2-BP antag 52.0
CCOc1ccc(NC(=O)CC2C(=O)N(c3ccccc3)C(=S)N2Cc2ccccn2)cc1 (stereo not given)	none
O=C1OCc2cc(NS(=O)(=O)c3cccs3)ccc21	none
Cc1sc2ncnc(N3CCC(C(=O)Nc4nc(-c5ccc(F)cc5)cs4)CC3)c2c1C	none
Cc1ccc(C(=O)NNC(=S)NC(=O)c2ccc(Cl)cc2)cc1	CRFBP-R2 agonist 216
O=C(N/N=C/c1ccc(F)cc1)c1cc(-c2ccco2)nc2ccccc12	none
CC1(C)CC(=O)C2=C(C1)OC(N)=C(C#N)C2c1cc2c(cc1[N+](=O)[O-])OCO2 (stereo not given)	CRFBP-R2 agonist 96.1
CCn1cc(C=C2C(=O)c3ccccc3C2=O)c2ccccc21	HNF4A DNA FP 36, CRFBP-R2 agonist 196 (no result: TPT1 inhibitor)
Cc1sc2ncnc(N3CCN(CCOc4ccc(Cl)cc4)CC3)c2c1C	none
Fc1ccc(NC(=S)NNc2ncc(C(F)(F)F)cc2Cl)c(F)c1	CRFBP-R2 agonist 55.7
CCCN(CCC)c1nc(-c2ccccn2)nc2ccccc12	none (no result: TPT1 inhibitor)
O=C(O)CCc1ccc(-c2ccc(Br)cc2)n1-c1ccc(O)cc1	CSN inh 38.9 (no result: TPT1 inhibitor)
CCc1nnc(NC(=O)CCC(=O)N2CCN(Cc3cc(Cl)ccc3OC)CC2)s1	CRFR2-BP antag 106
Cc1c(C(=O)c2cccc(F)c2)c2ccccn2c1CCC#N	none
Cc1cc(/C=C2/C(=N)N3C(=NC2=O)SN=C3S(C)(=O)=O)c(C)n1-c1ccc(F)cc1	none
Fc1ccc(N2N=C(c3cccs3)CC2c2ccccc2)cc1 (stereo not given)	Rpn11 block active
Cc1ccc(/C=N/NC(=O)CN2C(=O)CSc3ccccc32)o1	none
CCOC(=O)c1c(-c2ccc(OC)c(OC)c2)csc1NC(=O)C1CCCO1 (stereo not given)	CRFR2-BP antag 60
CN(C)c1ccc(/C=C/c2ccncc2)cc1	CRFBP-R2 agonist 173 (no result: TPT1 inhibitor)
CC(C)c1cccc(-c2ccc3c(c2)S(=O)(=O)c2cccc(C(=O)NCc4ccco4)c2C3=O)c1	CSN inh 49 (no result: TPT1 inhibitor)
NC(=O)c1c(N)[nH]c(C(=O)c2ccccc2)c1-c1ccccc1Br	CSN inh 108 (no result: Rpn11 block, CRFR2-BP antag, TPT1 inhibitor, CRFBP-R2 agonist)
C[C@H](NC(=O)N1CCn2c1nc1ccccc12)C(=O)NCc1ccco1	none
CCc1ccc(-c2cc3c(=O)n(CC(=O)NCCCN4CCC(Cc5ccccc5)CC4)nc(C)n3n2)cc1	CRFR2-BP antag 101
Cn1c(=O)c(C(=O)COC(=O)c2cc(-c3ccccc3)nc3ccccc23)c(N)n(Cc2ccccc2)c1=O	none (no result: Rpn11 block, CSN inh, CRFR2-BP antag, HNF4A DNA FP, CRFBP-R2 agonist)
Cc1nc2c(C(=O)NCCc3ccccc3)c[nH]n2c(=O)c1Cl	CRFR2-BP antag 51
O=C(c1cc2nc(-c3ccc(F)cc3)cc(C(F)(F)F)n2n1)N1CCOCC1	CRFR2-BP antag 54
O=C(NCc1ccc(F)cc1)c1cccc2c1C(=O)c1ccc(N3CCC(Cc4ccccc4)CC3)cc1S2(=O)=O	CRFBP-R2 agonist 126 (no result: TPT1 inhibitor)
Cc1nc2ccc3nc(NC(=O)c4ccc5c(c4)OCCO5)sc3c2s1	none
